From ChEMBL document CHEMBL1156455, “Interaction between HIV-1 Rev and integrase proteins: a basis for the development of anti-HIV peptides” (J Biol Chem, 2007) come the findings set out here.

In assay [1] the test system is Human immunodeficiency virus 1. The experiment in a line: Inhibition of HIV1 replication in human TZM-bl cells assessed as beta-galactosidase activity at 2.5 uM. Format: functional. The gist of the method: (§1)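 TZM-bl cells carrying TAR-driven β-galactosidase, incubated with peptides, then infected with HIV-1 in 20 µg/ml DEAE-dextran. Cells fixed 2 days post-infection, stained with X-gal, and blue cells counted by light microscopy.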

In assay [2] the target is Human immunodeficiency virus type 1 integrase (Human immunodeficiency virus 1) (UniProt Q7ZJM1). The assay can be described thus: (§2) Inhibition of HIV1 integrase by quantitative ELISA. In outline: (§3)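 Overall integration reaction: 390 nM IN preincubated 10 min with peptide, then 1 µM biotin/digoxigenin-labelled duplex oligonucleotide in 20 mM Hepes pH 7.5, 10 mM MgCl2, 10 mM DTT, 10% Me2SO, 5% PEG-8000, 0.1 mg/ml BSA for 1 h at 37 °C. Stopped with EDTA/NaCl/salmon sperm DNA buffer; product read by immunoassay on avidin-coated plates.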
Chain of Human immunodeficiency virus type 1 integrase (Human immunodeficiency virus 1) (Q7ZJM1 as listed by the source): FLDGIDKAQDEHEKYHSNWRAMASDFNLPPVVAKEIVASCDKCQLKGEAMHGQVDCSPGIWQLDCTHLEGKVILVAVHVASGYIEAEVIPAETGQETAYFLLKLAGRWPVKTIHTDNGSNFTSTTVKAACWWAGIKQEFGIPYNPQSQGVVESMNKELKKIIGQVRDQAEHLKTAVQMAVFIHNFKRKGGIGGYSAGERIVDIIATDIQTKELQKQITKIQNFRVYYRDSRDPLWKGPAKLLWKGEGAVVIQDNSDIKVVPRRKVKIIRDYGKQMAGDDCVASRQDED

Assay [3] deals with Human immunodeficiency virus 1. The experiment in a line: Inhibition of HIV1 replication in human T-lymphoid H9 cells assessed as decrease in viral p24 level. Format: functional, organism-based. In outline:
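H9 cells pretreated 2 h with peptide, infected with wild-type HIV-1 (HXB2, from transfected HEK293T) at m.o.i. 0.1 for 1 h at 37 °C, washed, cultured 10 days; p24 measured by capture immunoassay.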

For assay [4], the target named is Human immunodeficiency virus type 1 integrase (Human immunodeficiency virus 1) (UniProt Q7ZJM1). The experiment in a line: Inhibition of HIV1 integrase by qualitative integration assay system. In outline: (§4)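 IN (0.8 µM) incubated with peptides; 3'-end processing or strand-transfer activity followed on labelled gel-purified oligonucleotide substrates by gel size shift or specific cleavage.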

The test system of assay [5] is Human immunodeficiency virus 1. The experiment in a line: Inhibition of HIV1 delta env/VSV-G replication in human sup T1 T-lymphoid […] cells assessed as inhibition of total viral DNA at 2 uM after 2 hrs by RT-PCR. It is filed as functional, organism-based. The gist of the method:
(§5)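 Sup T1 cells pretreated 2 h with 12.5 µM peptide or 2 µM azidothymidine, then infected with HIV-1 Δenv/VSV-G at m.o.i. 2 for 6 h. Gag and Nef DNA amplified by PCR from 10 ng total cell DNA, 29 cycles.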

Assay [6] addresses Human immunodeficiency virus type 1 integrase (Human immunodeficiency virus 1) (UniProt Q7ZJM1). The experiment in a line: Inhibition of recombinant HIV1 integrase 3'-end processing activity. The gist of the method:
as §4

For assay [7] the target is unchanged. The assay can be described thus: Inhibition of recombinant HIV1 integrase strand transfer activity. The gist of the method: as §4
In assay [8] the test system is Human immunodeficiency virus 1. The experiment in a line: Inhibition of HIV1 delta env/VSV-G replication in human sup T1 T-lymphoid […] cells assessed as inhibition of viral DNA integration by RT-PCR. It is filed as functional, organism-based. In outline: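 Sup T1 cells pretreated 2 h with peptide, infected with HIV-1 Δenv/VSV-G at m.o.i. 2 for 24 h. Integrated DNA quantified by two-round Alu-LTR PCR (12 cycles, then 50 real-time cycles) against an HXB2 plasmid standard curve (5 ng to 0.25 fg), quadruplicate samples.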

The test system of assay [9] is Human immunodeficiency virus 1. The assay can be described thus: Inhibition of HIV1 delta env/VSV-G replication in human sup T1 T-lymphoid […] cells assessed as inhibition of total viral DNA at 12.5 uM after 2 hrs by RT-PCR. Format: functional, organism-based. The gist of the method: as §5
Assay [10] has as its target T1, Human immunodeficiency virus type 1 integrase (Human immunodeficiency virus 1, UniProt Q7ZJM1). The experiment in a line: Binding affinity to HIV1 integrase by fluorescence anisotrophy. The gist of the method:
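Fluorescein-labelled peptide (final 0.05 to 0.1 µM) in 20 mM Tris pH 7.4 at 10 °C; 100 µM IN (taken as monomer) titrated in 20 steps of 10 µl at 15-min intervals. Anisotropy read at ex 480/em 530 nm after each addition; data fitted to Hill equation for Ka (Kd = 1/Ka).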

The target of assay [11] is T1, Human immunodeficiency virus type 1 integrase. The description is as §2. In outline:
as §3

The test system of assay [12] is Human immunodeficiency virus 1. The experiment in a line: Inhibition of HIV1 replication in human TZM-bl cells assessed as beta-galactosidase activity. Format: functional, organism-based. In outline:
as §1

A word on the Kd: it is the concentration at which binding is half-saturated. One may read the inhibition as how much of the control response was suppressed. What is called IC50 is the concentration at which inhibition is half-maximal. Low values mean greater potency, high ones weaker potency.

Active and inactive are the calls of the source. The rule behind the calls is not given here.

T1 sequence (Q7ZJM1 whole entry): as the sequence (Q7ZJM1 as listed by the source) above

H-FRKLIYLTKVL-OH: the outcome in assay [1], in assay [3] and in assay [4] was inactive. In addition, the result in assay [2] was Active.

On to `Cc1cn([C@H]2C[C@H](N=[N+]=[N-])[C@@H](CO)O2)c(=O)[nH]c1=O`, for which the result in [5] was Active.

As to H-STYLGRPAEPVPLQL-OH, the result in assay [6] and in assay [7] was inactive.

In the case of H-SGDSDEELLKTVRLI-OH, the outcome in assay [6] was Active. Besides, the outcome in assay [7] was inactive.

Take H-WRERQRQIRSISGWI-OH: the result in [6] and in [7] was inactive.

Take `CC[C@H](C)[C@H](NC(=O)[C@H](CC(C)C)NC(=O)[C@H](CCCNC(=N)N)NC(=O)[C@@H](NC(=O)[C@@H](NC(=O)[C@H](CCCCN)NC(=O)[C@@H](N)CC(C)C)[C@H](C)O)C(C)C)C(=O)N[C@@H](CCCCN)C(=O)N[C@@H](Cc1ccccc1)C(=O)N[C@@H](CC(C)C)C(=O)N[C@@H](Cc1ccc(O)cc1)C(=O)N[C@@H](CCC(N)=O)C(=O)N[C@@H](CO)C(=O)N[C@@H](CC(N)=O)C(=O)N1CCC[C@H]1C(=O)O`: the result in assay [6], in assay [8] and in [7] was Active.

For the compound H-RLIKFLYQSNPPPSP-OH, the outcome in assay [6] and in assay [7] was inactive.

Take H-LKTVRLIKFLY-OH [LKTVRLIKFLY]: the outcome in assay [9] was inactive. For the same compound, in [10], the Kd was determined as 2.8 µM. Besides, the outcome in assay [6], in [3] and in assay [7] was Active. Further, in assay [1] (Human immunodeficiency virus 1, TZM-bl), the inhibition at 2.5 µM came to 70%. In assay [11], the midpoint of inhibition, the IC50, lay at 25 µM. For the same compound, in assay [12], the Activity entry is “Dose-dependent effect”.

Regarding `CSCC[C@H](N)C(=O)N[C@@H](C)C(=O)NCC(=O)N[C@@H](CCCNC(=N)N)C(=O)N[C@@H](CO)C(=O)NCC(=O)N[C@@H](CC(=O)O)C(=O)N[C@@H](CO)C(=O)N[C@@H](CC(=O)O)C(=O)N[C@@H](CCC(=O)O)C(=O)N[C@@H](CCC(=O)O)C(=O)N[C@@H](CC(C)C)C(=O)N[C@@H](CC(C)C)C(=O)N[C@@H](CCCCN)C(=O)N[C@H](C(=O)O)[C@@H](C)O`, the result in assay [6] and in [7] was inactive.

As to H-GWILSTYLGRPAEPV-OH, the outcome in assay [7] was inactive.

Compound H-FVSTHFSVPASPWLLLIDIV-OH yielded a Kd in assay [10] of 7.5 µM.

As for H-DEELLKTVRLIKFLY-OH, the outcome in [6] and in [7] was Active.

Turning to `CC[C@H](C)[C@H](NC(=O)[C@H](CC(C)C)NC(=O)[C@H](CCCNC(=N)N)NC(=O)[C@@H](NC(=O)[C@@H](NC(=O)[C@H](CCCCN)NC(=O)[C@H](CC(C)C)NC(=O)[C@H](CC(C)C)NC(=O)[C@H](CCC(=O)O)NC(=O)[C@H](CCC(=O)O)NC(=O)[C@H](CC(=O)O)NC(=O)[C@H](CO)NC(=O)[C@H](CC(=O)O)NC(=O)CNC(=O)[C@H](CO)NC(=O)[C@H](CCCNC(=N)N)NC(=O)CNC(=O)[C@H](C)NC(=O)[C@@H](N)CCSC)[C@@H](C)O)C(C)C)C(=O)N[C@@H](CCCCN)C(=O)N[C@@H](Cc1ccccc1)C(=O)N[C@@H](CC(C)C)C(=O)N[C@@H](Cc1ccc(O)cc1)C(=O)N[C@@H](CCC(N)=O)C(=O)N[C@@H](CO)C(=O)N[C@@H](CC(N)=O)C(=O)N1CCC[C@H]1C(=O)N1CCC[C@H]1C(=O)N1CCC[C@H]1C(=O)N[C@@H](CO)C(=O)O`, in assay [9], the result was inactive. For the same compound, the dissociation constant (Kd) in [10] was determined as 6.5 µM.

For the compound `CC[C@H](C)[C@H](NC(=O)[C@H](CO)NC(=O)[C@H](Cc1c[nH]c2ccccc12)NC(=O)[C@@H](NC(=O)[C@H](CCCNC(=N)N)NC(=O)CNC(=O)[C@H](CO)NC(=O)[C@@H]1CCCN1C(=O)[C@H](CO)NC(=O)[C@@H](NC(=O)[C@H](CCCNC(=N)N)NC(=O)[C@H](Cc1ccc(O)cc1)NC(=O)[C@H](CC(C)C)NC(=O)CNC(=O)[C@@H](N)CC(C)C)[C@H](C)O)[C@@H](C)CC)C(=O)O`, the outcome in [1], in assay [3] and in [4] was inactive. Moreover, the outcome in [2] was Active.

Turning to H-QRQIRSISGWILSTYLGRPAEPVPLQ-OH, the Kd in assay [10] was 11.2 µM.

Consider H-QRQIRSISGWILSTY-OH, for which the result in assay [6] and in assay [7] was Active.

In the case of H-RSISGWILSTYLGRP-OH, the outcome in [9] was inactive. Further, in [10], the Kd stood at 6.9 µM. The outcome in [6], in assay [1], in assay [8], in assay [3] and in [7] was Active. This compound also registered an IC50 in [11] of 25 µM. Also, the Activity entry in [12] is “Dose-dependent effect”.
